PKD1 inh – inhibitors of human PKD1 kinase, biochemical, fluorescence polarization; Serine/threonine-protein kinase D1 (Homo sapiens), Q15139; PKD1 kinase fluorescence polarization assay; inhibition, % (no concentration beside the values); 200,000 tested, 0.056% active; AID 797, 2007; in the data active = inhibition above about 50%
Arbovirus anti – antivirals against arbovirus infection, primary screen, cell-based, full library, 10K replicate subset. arbovirus infection cell-based antiviral screen. inhibition, % at 10 µM. 200,000 tested, 0.37% active. AID 1251, 2008; in the data active = inhibition above about 30%
Insulin prom up – insulin promoter activators in MIN6 cells, imaging, high-content screening, mouse beta cells. MIN6 insulin promoter-GFP reporter; hits give high values. z-score at 5 µM. 190,000 tested, 0.3% active. AID 1625, 2009;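 active = z-score above 3 at 5 µM with at least 500 cells counted in the well; inconclusive = wells under 500 cells, flagged as cytotoxic or low count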
INS promoter inh – inhibitors of insulin promoter-driven GFP, primary screen, imaging, TRM-6 cells, eGFP reporter, cell count; 130,000 tested, 0.9% active; reporter expression induced with tamoxifen; inhibition, % at 2 µM; AID 1273, 2008;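 active = inhibition above the mean plus 3 SD, with well images judged a real hit on visual review, cut at about 60% in these data, passing the limit was not always enough; inconclusive = inhibition over the cutoff but images rejected on review; inactive = inhibition not above the cutoff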
RBBP9 inh – human RBBP9 inhibitors, primary screen, biochemical, fluorescence polarization, FP-Rh probe, HTS | inhibition, % at 7.94 µM | 220,000 tested, 0.2% active | Serine hydrolase RBBP9 (Homo sapiens), O75884 | recombinant RBBP9;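 active = inhibition above the campaign mean of all tested compounds plus 3 SD, cut at about 14% in these data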
Target sequence (O75884 whole entry, looked up): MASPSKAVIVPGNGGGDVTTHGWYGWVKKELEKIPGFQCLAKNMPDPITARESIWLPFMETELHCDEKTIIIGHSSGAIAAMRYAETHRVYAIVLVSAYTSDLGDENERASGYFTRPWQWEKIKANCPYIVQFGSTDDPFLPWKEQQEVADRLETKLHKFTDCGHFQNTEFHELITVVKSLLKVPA
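Assay system: recombinant human RBBP9; Reagent: Serine-hydrolase probe FP-Rh, 375 nM pre-mixing; Doses: 7.94 µM single dose, 0.794% DMSO; Incubation: 30 min then 45 min, 25 °C; Detection: fluorescence polarization (mP), excitation 525 nm, emission 598 nm; Evaluation: percent inhibition from mP, scaled between DMSO and no-protein wells.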
Autophagy mod – autophagy modulators in MEF cells, primary screen, imaging, high-content, MEF GFP-LC3 | MEF GFP-LC3 puncta imaging; test concentration mostly 10 µM | calls only at 10 µM (by protocol) | 190,000 tested, 0.98% active | AID 463193, 2010;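 active = percentage of spot-positive cells more than 3 SD above its plate mean, without a fluorescence outlier flag or 80% toxicity; inconclusive = no clear call, values can overlap the other calls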
RBBP9 confirm – human RBBP9 inhibitors, retest, confirmation, biochemical, fluorescence polarization, FP-Rh probe, triplicate; inhibition, % at 7.94 µM; 410 tested, 36% active; recombinant RBBP9; shares compounds with RBBP9 inh; AID 1537, 2009;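 active = inhibition above the hit cutoff derived for the primary screen, cut at about 15% in these data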
Each line names hits and unclear results; the compound was inactive in the other large screens (follow-up assays come after a bar, where shown); ! = repeats disagree. An excerpt weighted towards active compounds, which were near 2.1% of everything screened.

CC(=O)Nc1ccccc1C(=O)OCC(=O)c1ccccc1Cl	none
COc1ccc(CC(=O)N2CCN(C)CC2)cc1OC	none
CC(C)N1CCN(c2ccc(O)cc2)CC1	RBBP9 inh 15 | RBBP9 confirm inactive
C=CCOc1ccc(CC2C(=O)N(C)C(=O)N(C)C2=O)cc1	none (no result: Insulin prom up)
O=C(c1cccnc1)C1CCCN(Cc2nc(-c3cnccn3)no2)C1 (stereo unspecified)	none (no result: PKD1 inh, Arbovirus anti, INS promoter inh, Autophagy mod)
CCN1/C(=C\C=C\C2=[N+](CC)c3ccccc3C2(C)C)C(C)(C)c2ccccc21	Insulin prom up inconclusive, RBBP9 inh 100, Autophagy mod inconclusive | RBBP9 confirm inactive
NC(N)=N/N=C/c1cn(-c2ccccc2)nc1-c1cccs1	Autophagy mod active
O=C1CC(C(=O)N2CCC3(CC2)OCCO3)CN1CCc1ccccc1 (stereo unspecified)	INS promoter inh 80
O=C(N/N=C/c1c(O)n(CCc2ccccc2)c(=O)[nH]c1=O)c1ccncc1	Arbovirus anti 32 (no result: INS promoter inh)
COc1ccc(CCn2c(O)c(/C=N/N3CCCCC3)c(=O)[nH]c2=O)cc1OC	none (no result: Insulin prom up, INS promoter inh)
O=C(Cn1cnc2sc3c(c2c1=O)CCCC3)NCCC(=O)N1CCC2(CC1)OCCO2	none
CC(C)NS(=O)(=O)c1ccc(OCC(=O)N2CCN(Cc3ccccc3)CC2)cc1	none (no result: Arbovirus anti, Insulin prom up)
Cc1[nH]c2ccccc2c1C1=CCNCC1	Arbovirus anti 46
CCC(C)n1c(O)c(C=NC(C)c2ccccc2)c(=O)[nH]c1=S (stereo unspecified)	RBBP9 inh 16 (no result: PKD1 inh, Arbovirus anti, INS promoter inh, Autophagy mod) | RBBP9 confirm inactive
CC/C(=N\Nc1ccccc1)c1c(O)n(C)c(=O)n(C)c1=O	none (no result: INS promoter inh)
Cc1ccc(CN2C3CCCC2CC(NC(=O)Nc2cccc(F)c2)C3)cc1 (stereo unspecified)	Autophagy mod active (no result: INS promoter inh)
O=C(c1ccccc1)C1CCCN(Cc2nc(-c3cnccn3)no2)C1 (stereo unspecified)	Autophagy mod active (no result: INS promoter inh)
CCCCc1ccc2[nH]cc(CCN)c2c1	Insulin prom up 3.1
Cc1cc(=O)[nH]c(SCc2nc3ccccc3c(=O)n2-c2ccccc2C)n1	Autophagy mod active (no result: INS promoter inh)
Nc1ccc(N2CCN(Cc3ccccc3Cl)CC2)c(Cl)c1	none
COc1cc2c(cc1OC)[C@@H]1C(=O)c3ccc4c(c3O[C@@H]1CO2)C[C@H](C(C)C)O4	Insulin prom up inconclusive (no result: PKD1 inh, Arbovirus anti, INS promoter inh, Autophagy mod)
CC1CN(CCc2ccccc2)CC(C)O1 (stereo unspecified)	INS promoter inh 70
CC(=O)Nc1ccccc1OP1(=O)COc2ccccc2OC1	INS promoter inh 77
O=C(O)C12C3CCCC1C32c1ccccc1 (stereo unspecified)	none (no result: INS promoter inh)
c1ccc2c(N3CCNCC3)nsc2c1	Insulin prom up 3.1 (no result: INS promoter inh)
O=C(C1CC(=O)N(C2CCCCC2)C1)N1CCC2(CC1)OCCO2 (stereo unspecified)	none
O=C(N/N=C/c1c(O)n(Cc2ccccc2)c(=O)[nH]c1=O)c1ccccc1O	Arbovirus anti 58
Clc1ccccc1CN1CCN(c2ccccc2)CC1	none (no result: Insulin prom up)
Cc1ccc(N2CCN(CCc3ccccc3)CC2)cc1	none
C/C(=N\NC(=S)Nc1ccccc1)c1c(O)n(C)c(=O)n(C)c1=O	Autophagy mod active
C=CCn1c(O)c(/C=N/NC(=O)CCCC)c(=O)[nH]c1=S	none (no result: Insulin prom up, INS promoter inh)
Cc1nc2ccc(Cl)cn2c1P(=S)(N1CCOCC1)N1CCOCC1	none (no result: INS promoter inh)
C1=C(c2ccccc2)CCNC1	none (no result: PKD1 inh, Arbovirus anti, INS promoter inh, Autophagy mod)
O=c1[nH]c(=O)n(Cc2ccco2)c(O)c1C=NC1CC1	none (no result: Insulin prom up)
COc1cc2c(cc1OC)C(C(=O)N1CCC3(CC1)OCCO3)C(c1ccccc1F)N(C)C2=O (stereo unspecified)	none
CCCC1=C(C(=O)OCC)C2(C(=O)Nc3ccc(C)cc32)C(C#N)=C(N)O1 (stereo unspecified)	none (no result: Insulin prom up)
CC(C)N(Cc1ccco1)/N=C/c1c(O)n(Cc2ccccc2)c(=O)[nH]c1=O	RBBP9 inh 19 (no result: PKD1 inh, Arbovirus anti, INS promoter inh, Autophagy mod) | RBBP9 confirm inactive
CCOC(=O)C1CCCN(c2ccc([N+](=O)[O-])c3nonc23)C1 (stereo unspecified)	RBBP9 inh 19 (no result: INS promoter inh) | RBBP9 confirm 31
CCCC(C)C1(CC)C(=O)NC(=Nc2ccc(F)cc2)NC1=O (stereo unspecified)	none
COc1ccccc1OP(=O)(Nc1cccnc1)Oc1ccccc1OC	Autophagy mod active (no result: INS promoter inh)
CCN(CC)c1ccc(N=Cc2c(O)n(Cc3ccccc3)c(=O)[nH]c2=O)cc1	Autophagy mod active!
CCC(=NCCN1CCCCC1)c1c(O)n(C)c(=O)n(C)c1=O	Autophagy mod active
COc1cc(/C=C/C(=O)c2c(O)n(CCc3ccccc3)c(=O)[nH]c2=O)ccc1O	Arbovirus anti 46
O=C(N/N=C/c1c(O)n(Cc2ccc(F)cc2)c(=O)[nH]c1=O)c1ccccc1O	Arbovirus anti 55 (no result: INS promoter inh)
CC1=C(C(=O)N2CCC3(CC2)OCCO3)C2(CCC(C)CC2)OC1=O (stereo unspecified)	INS promoter inh 73
COc1cccc(NP(=O)(Oc2ccc(Cl)cc2)Oc2ccc(Cl)cc2)c1	none
Cc1nn(Cc2ccc(Cl)cc2Cl)c(Cl)c1C(=O)Nc1ccc(OC(F)F)cc1	none
COc1cccc(OC)c1C1=NCC(=O)Nc2c1oc1ccc(Br)cc21	Autophagy mod active
Oc1cc2c(cc1O)[C@H]1c3ccccc3CN[C@@H]1CC2	RBBP9 inh 22 (no result: PKD1 inh, INS promoter inh, Autophagy mod)
CN(C)CCn1cnc2ccccc21	none (no result: PKD1 inh, Arbovirus anti, Insulin prom up, INS promoter inh, Autophagy mod)
CC(=O)N1N=C2C3CCN(CC3)C2C1c1ccc(F)cc1 (stereo unspecified)	none
COC(=O)C(C)Oc1cc(C)cc2oc(=O)c3c(c12)CCCC3 (stereo unspecified)	none
CC(C)(C)c1ccc(O)c(CN2CCN(c3ccccc3)CC2)c1	INS promoter inh 82
O=C(N/N=C/c1c(O)n(CCc2ccc(F)cc2)c(=O)[nH]c1=O)c1ccncc1	none
O=C(C[N+]12CCC(CC1)C(C(O)(c1ccccc1)c1ccccc1)C2)c1ccc(Br)cc1 (stereo unspecified)	none (no result: PKD1 inh, Arbovirus anti, INS promoter inh, Autophagy mod)
c1ccc2oc(N3CCNCC3)nc2c1	none (no result: INS promoter inh)
c1ccc(-c2ccc(-c3n(-c4ccccn4)c4ccccc4[n+]3-c3ccccn3)cc2)cc1	Autophagy mod active
Cc1ccc(CC2C(=O)N(C)C(=O)N(C)C2=O)s1	Arbovirus anti 81
CCOc1ccc(-n2c(O)c(C=Nc3ccc(NC(C)=O)cc3)c(=O)[nH]c2=O)cc1	none (no result: PKD1 inh, Arbovirus anti, INS promoter inh, Autophagy mod)
Nc1cc2nc3ccccc3nc2cc1N	Insulin prom up 3.7 (no result: PKD1 inh, Arbovirus anti, INS promoter inh, Autophagy mod)
O=C(Nc1ccc2ccccc2c1)c1nn(C23CC4CC(CC(C4)C2)C3)cc1Br	none (no result: INS promoter inh)
COc1ccc(CC(=O)N2CCN(C)CC2)cc1	Insulin prom up 3.5

Screens (PubChem)
